Measured values pooled from the literature.
Protocols differ between the studies behind these lines.
CDK14: Cyclin-dependent kinase 14 (CDK14, Homo sapiens, UniProt O94921)
CDK14 with cyclin Y: Cyclin-dependent kinase 14, with cyclin Y (CDK14, Homo sapiens, UniProt O94921)

SMILES	target	test	setting	quantity	value
C1=C/COCc2cc(ccc2OCCN2CCCC2)Nc2nccc(n2)-c2cccc(c2)COC/1	CDK14	cell-free assay	0.1 µM	remaining signal	87%
CC(C)S(=O)(=O)c1ccc2nccc(Nc3ccc4sc(C5CCCC5)nc4c3)c2c1	CDK14 with cyclin Y	enzyme activity, inhibitor	1 µM	activity vs control	110%
COc1ccc2oc(-c3ccc4nc(N)oc4c3)c/c(=N\c3ccccc3NC(=O)CCN)c2c1	CDK14 with cyclin Y	binding	1 µM	remaining binding	100%
CCCCC(=O)Nc1ccc(-c2ccc3ncn(CCC)c(=O)c3c2)cn1	CDK14	binding, competition with immobilised ligand	0.5 µM	remaining binding	100%
Cc1ccc(NC(=O)c2ccnc(C(F)(F)F)c2)cc1-c1cc(OCCO)nc(N2CCOCC2)c1	CDK14	binding, competition with immobilised ligand	1 µM	remaining binding	100%
CO[C@@H]1[C@H](N(C)C(=O)c2ccccc2)C[C@H]2O[C@]1(C)n1c3ccccc3c3c4c(c5c6ccccc6n2c5c31)C(=O)NC4	CDK14	enzyme activity, inhibitor	1 µM	inhibition	0%
CN1CCN(C(=O)c2ccc(NC(=O)Nc3ccc(N(C)c4ccnc(Nc5ccc(CS(C)(=O)=O)cc5)n4)cc3)cc2)CC1	CDK14	binding, competition with immobilised ligand	1 µM	remaining binding	81%
CC#CC(=O)N1CCC[C@H]1c1nc(-c2ccc(C(=O)Nc3ccccn3)cc2)c2c(N)nccn12	CDK14	enzyme activity, inhibitor	1 µM	inhibition	4%
